Experimental data from ChEMBL document CHEMBL3580647, “Discovery of potent indenoisoquinoline topoisomerase I poisons lacking the 3-nitro toxicophore” (J Med Chem, 2015).
Activity calls are given as the source filed them. The calls are words filed in the database; no cut-off is given here.

How the values were obtained:
[1] = molecular target: T1, DNA topoisomerase 1 (Homo sapiens) (UniProt P11387); test: Inhibition of recombinant topoisomerase 1 (unknown origin) assessed as DNA cleavage using 3'-[32P]-labeled 117-bp DNA oligonucleotide at 1 uM by PAGE assay; parameters: Activity: scale not given: the % may be the effect or the level left
T1 sequence (whole entry): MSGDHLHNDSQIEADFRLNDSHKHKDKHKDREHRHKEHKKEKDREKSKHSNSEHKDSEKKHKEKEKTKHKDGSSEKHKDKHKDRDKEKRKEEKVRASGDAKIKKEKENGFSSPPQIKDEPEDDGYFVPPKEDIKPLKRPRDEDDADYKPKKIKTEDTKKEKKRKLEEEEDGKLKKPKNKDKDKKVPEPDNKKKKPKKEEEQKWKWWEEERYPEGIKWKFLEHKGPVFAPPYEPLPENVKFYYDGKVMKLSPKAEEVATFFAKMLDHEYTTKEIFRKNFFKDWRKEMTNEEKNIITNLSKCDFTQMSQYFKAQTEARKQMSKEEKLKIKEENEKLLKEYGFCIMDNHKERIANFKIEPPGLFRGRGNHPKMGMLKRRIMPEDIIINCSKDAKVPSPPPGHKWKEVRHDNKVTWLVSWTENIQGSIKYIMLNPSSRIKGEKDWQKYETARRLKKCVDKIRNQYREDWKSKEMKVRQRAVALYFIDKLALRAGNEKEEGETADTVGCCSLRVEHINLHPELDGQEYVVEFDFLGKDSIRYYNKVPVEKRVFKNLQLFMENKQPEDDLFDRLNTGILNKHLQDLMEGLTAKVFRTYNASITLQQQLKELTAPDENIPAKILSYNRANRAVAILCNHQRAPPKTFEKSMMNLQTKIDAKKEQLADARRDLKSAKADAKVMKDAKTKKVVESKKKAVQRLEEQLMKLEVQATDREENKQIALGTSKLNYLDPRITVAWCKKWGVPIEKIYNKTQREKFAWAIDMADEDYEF
Procedure, shortened: (§1)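 Approx. 2 nM 3′-[³²P]-labeled double-stranded DNA incubated with recombinant Top1 and compound at 0.1, 1, 10 or 100 μM for 20 min at 25 °C. Stopped with 0.5% SDS and run on a denaturing gel. […] Run twice.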

SN12C = test: Growth inhibition of human SN12C cells by five-dose growth inhibition assay; format: functional
MCF7 = test: Growth inhibition of human MCF7 cells by five-dose growth inhibition assay; format: functional
[2] = molecular target: T1, DNA topoisomerase 1 (Homo sapiens); test: Inhibition of recombinant topoisomerase 1 (unknown origin) assessed as DNA cleavage using 3'-[32P]-labeled 117-bp DNA oligonucleotide at 10 uM by PAGE assay; procedure, shortened: as §1
[3] = (§2) Growth inhibition of human NCI60 cells assessed as cell growth at 10 uM; format: functional; conditions: read-out: Activity
Procedure, shortened: (§3)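 NCI-60 single-dose screen at 10 μM across ~60 human cancer cell lines. Reported as growth percent relative to vehicle-treated control, averaged over all lines tested as a mean growth percent.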

[4] = molecular target: T1, DNA topoisomerase 1 (Homo sapiens); test: Inhibition of recombinant topoisomerase 1 (unknown origin) assessed as DNA cleavage using 3'-[32P]-labeled 117-bp DNA oligonucleotide at 100 uM by PAGE assay; procedure, shortened: as §1
[5] = molecular target: T1, DNA topoisomerase 1 (Homo sapiens); test: Inhibition of recombinant topoisomerase 1 (unknown origin) assessed as DNA cleavage using 3'-[32P]-labeled 117-bp DNA oligonucleotide at 0.1 uM by PAGE assay; procedure, shortened: as §1
HOP-62 = test: Growth inhibition of human HOP62 cells by five-dose growth inhibition assay; format: functional
UACC-62 = test: Growth inhibition of human UACC62 cells by five-dose growth inhibition assay; format: functional
[6] = Growth inhibition of human SF539 cells by five-dose growth inhibition assay; format: functional; conditions: SF-539
OVCAR-3 = test: Growth inhibition of human OVCAR3 cells by five-dose growth inhibition assay; format: functional
HCT-116 = test: Growth inhibition of human HCT116 cells by five-dose growth inhibition assay; format: functional
DU-145 = test: Growth inhibition of human DU145 cells by five-dose growth inhibition assay; format: functional
NCI60 = test: as §2; format: functional; procedure, shortened: as §3

| Activity [1] | GI50 (MCF7) | inhibition [1] | inhibition [2] | inhibition [4] | inhibition [5] | GI50 (OVCAR-3) | GI50 (HCT-116) | GI50 (DU-145) | Compound | GI50 (SN12C) | growth at 10 µM [3] | GI50 (HOP-62) | GI50 (UACC-62) | GI50 [6] | Activity (NCI60) |
| --- | --- | --- | --- | --- | --- | --- | --- | --- | --- | --- | --- | --- | --- | --- | --- |
| 100% | – | – | – | – | – | – | – | – | O=C1c2ccccc2-c2c1c1ccc([N+](=O)[O-])cc1c(=O)n2C[C@H](O)CO | – | – | – | – | – | – |
| 75% | 347 nM | Active | Active | Active | Active | 4270 nM | 1290 nM | – | O=C1c2ccccc2-c2c1c1ccc(F)cc1c(=O)n2CCCN1CCOCC1 | 2340 nM | 30.3% | 2090 nM | 1380 nM | 2950 nM | – |
| 20% | – | Active | Active | Active | Active | – | – | – | O=C1c2ccccc2-c2c1c1ccc(I)cc1c(=O)n2CCCN1CCOCC1 | – | 96% | – | – | – | – |
| 20% | – | – | – | – | – | – | – | – | O=C1c2ccccc2-c2c1c1cc(C(F)(F)F)ccc1c(=O)n2CCCn1ccnc1 | – | 49.3% | – | – | – | – |
| 50% | 191 nM | – | – | – | – | 3310 nM | 251 nM | 676 nM | O=C1c2ccccc2-c2c1c1ccc(Br)cc1c(=O)n2CCCn1ccnc1 | 468 nM | 27.3% | 513 nM | 427 nM | 676 nM | – |
| 20% | – | – | – | – | – | – | – | – | COC(=O)c1ccc2c3c(n(CCCN4CCOCC4)c(=O)c2c1)-c1ccccc1C3=O | – | 87.5% | – | – | – | – |
| 100% | – | – | – | – | – | – | 30 nM | – | CC[C@@]1(O)C(=O)OCc2c1cc1n(c2=O)Cc2cc3c(CN(C)C)c(O)ccc3nc2-1 [TOPOTECAN] | 20 nM | – | – | – | 10 nM | – |
| 50% | – | – | – | – | – | – | – | – | CS(=O)(=O)c1ccc2c3c(n(CCCn4ccnc4)c(=O)c2c1)-c1ccccc1C3=O | – | 59.4% | – | – | – | – |
| 50% | – | – | – | – | – | – | – | – | CS(=O)(=O)c1ccc2c3c(n(C[C@H](O)CO)c(=O)c2c1)-c1ccccc1C3=O | – | 96.7% | – | – | – | – |
| 20% | 257 nM | – | – | – | – | 1510 nM | 646 nM | 1100 nM | O=C1c2ccccc2-c2c1c1ccc(C(F)(F)F)cc1c(=O)n2CCCn1ccnc1 | 1780 nM | 6.57% | 407 nM | 537 nM | 1290 nM | – |
| 50% | 331 nM | – | – | – | – | – | – | 977 nM | CN(C)CCCn1c2c(c3ccncc3c1=O)C(=O)c1ccccc1-2 | 955 nM | – | – | – | 708 nM | – |
| 75% | 31 nM | Active | Active | Active | Active | – | – | – | O=C1c2ccccc2-c2c1c1ccc(Cl)cc1c(=O)n2CCCn1ccnc1 | 110 nM | 0.06% | – | 74 nM | 204 nM | – |
| 50% | 257 nM | – | – | – | – | 2240 nM | 437 nM | 2090 nM | O=C1c2ccccc2-c2c1c1ccc(Cl)cc1c(=O)n2C[C@H](O)CO | 977 nM | 14.5% | 692 nM | 398 nM | 417 nM | – |
| 75% | – | – | – | – | – | – | – | – | O=C1c2ccccc2-c2c1c1ccc(Br)cc1c(=O)n2CCCN1CCOCC1 | – | 84% | – | – | – | – |
| 50% | 74 nM | – | – | – | – | 3890 nM | 200 nM | 603 nM | O=C1c2ccccc2-c2c1c1ccc(I)cc1c(=O)n2CCCn1ccnc1 | 708 nM | 43.5% | 437 nM | 2290 nM | 550 nM | – |
| 50% | 372 nM | Active | Active | Active | Active | 6030 nM | 1620 nM | 4070 nM | O=C1c2ccccc2-c2c1c1ccc(Cl)cc1c(=O)n2CCCN1CCOCC1 | 5010 nM | 44.7% | 2140 nM | 3310 nM | 2400 nM | – |
| 50% | 33 nM | – | – | – | – | 4680 nM | 112 nM | 562 nM | N#Cc1ccc2c3c(n(CCCn4ccnc4)c(=O)c2c1)-c1ccccc1C3=O | 575 nM | 41.1% | 537 nM | 407 nM | 501 nM | – |
| 20% | – | – | – | – | – | – | – | – | COC(=O)c1ccc2c3c(n(C[C@H](O)CO)c(=O)c2c1)-c1ccccc1C3=O | – | – | – | – | – | inactive |
| 50% | – | – | – | – | – | – | – | – | N#Cc1ccc2c3c(n(CCCN4CCOCC4)c(=O)c2c1)-c1ccccc1C3=O | – | 102% | – | – | – | – |
| 50% | 316 nM | – | – | – | – | 100000 nM | 398 nM | 692 nM | COC(=O)c1ccc2c3c(n(CCCn4ccnc4)c(=O)c2c1)-c1ccccc1C3=O | 525 nM | 62.1% | 589 nM | 100000 nM | 490 nM | – |
| 70% | – | – | – | – | – | – | – | – | O=C1c2ccccc2-c2c1c1ccc([N+](=O)[O-])cc1c(=O)n2CCCN1CCOCC1 | – | – | – | – | – | – |
| 75% | 135 nM | Active | Active | Active | Active | 1290 nM | 309 nM | 575 nM | O=C1c2ccccc2-c2c1c1ccc(F)cc1c(=O)n2CCCn1ccnc1 | 437 nM | -8.15% | 490 nM | 245 nM | 417 nM | – |
| 50% | – | – | – | – | – | – | – | – | O=C1c2ccccc2-c2c1c1ccc(F)cc1c(=O)n2C[C@H](O)CO | – | 61.1% | – | – | – | – |
| 20% | – | – | – | – | – | – | – | – | CSc1ccc2c3c(n(CCCn4ccnc4)c(=O)c2c1)-c1ccccc1C3=O | – | 42.6% | – | – | – | – |
| 50% | – | – | – | – | – | – | – | – | O=C1c2ccccc2-c2c1c1ccc(Br)cc1c(=O)n2C[C@H](O)CO | – | 46.8% | – | – | – | – |
| 20% | – | – | – | – | – | – | – | – | O=C1c2ccccc2-c2c1c1cc(C(F)(F)F)ccc1c(=O)n2C[C@H](O)CO | – | 82.7% | – | – | – | – |
| 100% | 2170 nM | – | – | – | – | – | – | – | O=C1c2ccccc2-c2c1c1ccc([N+](=O)[O-])cc1c(=O)n2CCCn1ccnc1 | – | – | – | – | – | – |
| 20% | – | – | – | – | – | – | – | – | N#Cc1ccc2c3c(n(C[C@H](O)CO)c(=O)c2c1)-c1ccccc1C3=O | – | 42.6% | – | – | – | – |
| 20% | – | – | – | – | – | – | – | – | O=C1c2ccccc2-c2c1c1ccc(C(F)(F)F)cc1c(=O)n2C[C@H](O)CO | – | 52.2% | – | – | – | – |
| 20% | 427 nM | – | – | – | – | 4370 nM | 741 nM | 2510 nM | CSc1ccc2c3c(n(C[C@H](O)CO)c(=O)c2c1)-c1ccccc1C3=O | 1950 nM | 39.7% | 1820 nM | 1380 nM | 2340 nM | – |

| Compound | Activity [1] | GI50 (MCF7) | inhibition [1] | inhibition [2] | inhibition [4] | inhibition [5] | GI50 (OVCAR-3) | GI50 (HCT-116) | GI50 (DU-145) | GI50 (SN12C) | growth at 10 µM [3] | GI50 (HOP-62) | GI50 (UACC-62) | GI50 [6] | Activity (NCI60) |
| --- | --- | --- | --- | --- | --- | --- | --- | --- | --- | --- | --- | --- | --- | --- | --- |
| O=C1c2ccccc2-c2c1c1ccncc1c(=O)n2CCCn1ccnc1 | 20% | – | – | – | – | – | – | – | – | – | 47.5% | – | – | – | – |
| O=C1c2ccccc2-c2c1c1ccncc1c(=O)n2CCCN1CCOCC1 | 50% | – | – | – | – | – | – | – | – | – | – | – | – | – | inactive |
